ChEMBL document CHEMBL4513216, “Probing the Open Global Health Chemical Diversity Library for Multistage-Active Starting Points for Next-Generation Antimalarials” (ACS Infect Dis, 2020)

Assay: Toxicity liver stage against HepG2, at 10uM
Assay type: cell-based
Set-up: test concentration 10 uM, cell line HepG2-A16-CD81EGFP
Conditions: human, HepG2-A16-CD81EGFP cells; read-out: INHIBITION
Outline: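 Uninfected HepG2-A16-CD81EGFP cells, 3 × 10^3 per well, 1536-well, plated on prespotted compound at 10 μM final, parasite-free screening media added to match infected plates; puromycin 10 μM positive, DMSO 0.5% negative; run in parallel with 48 h PbLuc assay at 37 °C, 5% CO2; viability by CellTiter-Glo luminescence, normalized to controls.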

CS(=O)(=O)c1ccc(Cl)c(NC(=O)NCCC2=CCCCC2)c1
cytotoxicity at 10 µM: 0.0793%

CCC1CN(CC(=O)NCCN2CCCCCC2)c2ccccc2S1 (stereo not drawn)
cytotoxicity at 10 µM: -1.14%

O=C(c1cccnc1)N1CCN(c2ccc(-n3cccc3)nn2)CC1
cytotoxicity at 10 µM: -9.73%

Cc1cnc(N2CCOC3(CCCN(c4ncccn4)C3)C2)nc1 (stereo not drawn)
cytotoxicity at 10 µM: 9.19%

Cc1cccc(CN2CCC3(CCCN(Cc4cnn(C)c4)C3)C2=O)n1 (stereo not drawn)
cytotoxicity at 10 µM: 6.02%

O=C(c1ccsc1)N1CCc2c(CN3CCCC3)n[nH]c2C1
cytotoxicity at 10 µM: 5.04%

CC1=N[C@@]2(CC[C@@H]3CN(C(=O)Nc4ccc(F)cc4)C[C@@H]32)C(=O)N1C
cytotoxicity at 10 µM: 8.1%

Cc1occc1C(=O)N1CCC2(CC1)CC(c1cccnc1)C(=O)N2C (stereo not drawn)
cytotoxicity at 10 µM: -7.09%

CC(C)NC(=O)N1CCN(S(=O)(=O)C2CC2)CC2(CC(=O)N(C)C2)C1 (stereo not drawn)
cytotoxicity at 10 µM: 1.11%

COCC(=O)Nc1cnn(COc2ccc(F)cc2Cl)c1
cytotoxicity at 10 µM: -4.52%

Cn1nnc(NCc2ccc(-c3ccc(Br)cc3)o2)n1
cytotoxicity at 10 µM: -11.1%

COCCC(=O)N1CCC(c2nnc(-c3ccsc3)o2)CC1
cytotoxicity at 10 µM: 9.09%

Cc1ccnc(C2(C)CCCN2S(=O)(=O)c2c(C)noc2C)n1 (stereo not drawn)
cytotoxicity at 10 µM: 0.795%

Cc1cc(C)n(-c2nc(C(=O)NCCS(=O)(=O)N3CCCCC3)cs2)n1
cytotoxicity at 10 µM: -10.3%

CS(=O)(=O)N1CC(c2nc(N)ncc2-c2ccc(F)cc2)C1
cytotoxicity at 10 µM: -3.49%

Cc1cc(=O)[nH]c(=O)n1Cc1ncc(-c2ccccc2C(=O)O)s1
cytotoxicity at 10 µM: 2.71%

COCCC(=O)N1CCC(c2ncncc2-c2ccnc(N)c2)C1 (stereo not drawn)
cytotoxicity at 10 µM: -2.68%

c1nc(C2CCCCO2)ncc1CN1CCOCC1 (stereo not drawn)
cytotoxicity at 10 µM: -8.45%

CNC(=O)C1(CCCc2ccncc2)CCCN1 (stereo not drawn)
cytotoxicity at 10 µM: -6.46%

Cc1ccccc1S(=O)(=O)Cc1nsc(N(C)C)n1
cytotoxicity at 10 µM: -4.45%

COc1c(C2CCCN2c2ncnc3ccsc23)c(C)nn1C (stereo not drawn)
cytotoxicity at 10 µM: 18.6%

CC(=O)NC1(C(=O)N2CCC(Nc3cccnn3)CC2)CCCCC1
cytotoxicity at 10 µM: -5.26%

CCCc1n[nH]c(C2CN(Cc3ncc[nH]3)CCO2)n1 (stereo not drawn)
cytotoxicity at 10 µM: 4.69%

CC(C)(C)NC(=O)CNC(=O)c1cccnc1Oc1cccnc1
cytotoxicity at 10 µM: 4.11%

Cc1csc(CN(C)C(=O)Nc2cnn(CC3CCCO3)c2)n1 (stereo not drawn)
cytotoxicity at 10 µM: -3.28%

Cc1nsc(NCCNS(=O)(=O)c2ccccc2)n1
cytotoxicity at 10 µM: -2.78%

CS(=O)(=O)CCC(=O)NC1CC(c2cccc(Cl)c2)C1 (stereo not drawn)
cytotoxicity at 10 µM: 1.36%

N#Cc1cccnc1NC1CCN(c2ccccc2OC(F)F)C1=O (stereo not drawn)
cytotoxicity at 10 µM: 6.37%

CCCN(C(=O)c1csnn1)C1CCCN(Cc2ccccc2)C1 (stereo not drawn)
cytotoxicity at 10 µM: -4.38%

O=c1[nH]c2ccccc2c(=O)n1Cc1nnnn1C1CC1
cytotoxicity at 10 µM: -16.1%

CC(C)NC(=O)CC(C)NC(=O)N(C)Cc1cc(Cl)cn1C (stereo not drawn)
cytotoxicity at 10 µM: -0.414%

CC(C)=CCS(=O)(=O)Cc1nc(C(C)C)no1
cytotoxicity at 10 µM: 10.8%

COC(=O)NCc1ccc(NC(=O)CC2=CCCCC2)cc1
cytotoxicity at 10 µM: 2.97%

CSc1nc(C2CC2)nc(C)c1C(=O)NCc1ncc(C)o1
cytotoxicity at 10 µM: -3.71%

Cc1cc(C)n(C2CN(c3ncnc4c3CCC4)C2)n1
cytotoxicity at 10 µM: 8.09%

O=C(NCCN1CCOCC1)N(Cc1ccoc1)C1CCCCC1
cytotoxicity at 10 µM: -0.315%

Cc1ccsc1C(=O)Nc1cc(Br)c(=O)n(C)c1
cytotoxicity at 10 µM: -15.1%

CSc1[nH]c(=O)c(C(=O)N2CCCC2C2CCCC2)cc1C#N (stereo not drawn)
cytotoxicity at 10 µM: 5.58%

Cc1cc(CNC2(c3ccccc3)CCCCC2)on1
cytotoxicity at 10 µM: 0.643%

Cc1ccc(SC2CCCC2)c(C(=O)NCc2n[nH]c(=O)[nH]2)c1
cytotoxicity at 10 µM: -38.4%

CC(NCC(=O)NCC(=O)Nc1ccc(F)cc1)c1cccs1 (stereo not drawn)
cytotoxicity at 10 µM: 6.02%

CCN(c1ccc(C(=O)NCc2ccnc(C)n2)cc1)C(C)C
cytotoxicity at 10 µM: -8.78%

CCOc1ncccc1CNC(=O)N1CCCC1c1cc(C)no1 (stereo not drawn)
cytotoxicity at 10 µM: 23.7%

COc1ccc(CC(=O)N2CCCCC2Cn2cccn2)cc1OC (stereo not drawn)
cytotoxicity at 10 µM: -12.4%

Cc1cc2ccccc2n1CCC(=O)NCCS(C)(=O)=O
cytotoxicity at 10 µM: -5.79%

COc1ccccc1C(O)CNc1nccc(-c2ccc(C)nc2C)n1 (stereo not drawn)
cytotoxicity at 10 µM: 8.95%

Cc1ccc([C@@H]2CN(S(=O)(=O)c3ccccc3)C[C@H]2N(C)C)cc1
cytotoxicity at 10 µM: -4.44%

Cc1cc(C(F)(F)F)cc(N2C[C@@H](CN(C)CCO)[C@@H](CO)C2)n1
cytotoxicity at 10 µM: -14.4%

Cc1nc(CC(=O)N2CCCN(c3ccc(F)cc3)CC2)cs1
cytotoxicity at 10 µM: 3.35%

CCc1ncc(-c2cn(CCSc3ncn[nH]3)nn2)cn1
cytotoxicity at 10 µM: 1.41%

CCN1CC2(CCN(CCOc3ccc(F)cc3)CC2)CC1=O
cytotoxicity at 10 µM: 8.12%

CS(=O)(=O)c1ncc(CN2CCCC(C(N)=O)C2)n1CC1CCCCC1 (stereo not drawn)
cytotoxicity at 10 µM: -2.35%

CCc1ncc(CN2CCCC3(CCC(=O)N(CCC(C)C)C3)C2)cn1 (stereo not drawn)
cytotoxicity at 10 µM: -7.66%

COc1ccc(OC)c2c(C)cc(N(C)CCO)nc12
cytotoxicity at 10 µM: 6.36%

CC(C)OC(=O)N1CCCC2(CCC(=O)N(CCc3c[nH]cn3)C2)C1 (stereo not drawn)
cytotoxicity at 10 µM: -3.73%

CC(C)(C)n1cc(C2=CCN(CCN3CCCCCC3)CC2)cn1
cytotoxicity at 10 µM: -0.481%

Cc1cc(C)nc(N(C)CCN(C)C2CCCC2)n1
cytotoxicity at 10 µM: -5.88%

Cc1ccncc1-n1cc(CCO)cn1
cytotoxicity at 10 µM: -2.51%

Cc1ccc(CN2CCNC(=O)C2CC(=O)N2CCSCC2)o1 (stereo not drawn)
cytotoxicity at 10 µM: 4.48%

Nc1cc(C(=O)NCC2CCN(Cc3ccncc3F)C2)ccn1 (stereo not drawn)
cytotoxicity at 10 µM: -24.2%

CO[C@H]1CNC[C@@H]1NC(=O)CCc1nc(-c2ccccc2)no1
cytotoxicity at 10 µM: -1.13%

Cc1cccc(-n2nc(CC(C)C)nc2CS(C)(=O)=O)c1
cytotoxicity at 10 µM: 1.81%

COc1ccc(CNC(=O)N2CCN(C)[C@@H]3CS(=O)(=O)C[C@@H]32)cc1
cytotoxicity at 10 µM: 8.64%

CN(Cc1noc2c1CCCC2)C(=O)CN1C(=O)CSc2ccccc21
cytotoxicity at 10 µM: -40.5%

CN(CCN1CCCCCC1)Cc1cnc(N)nc1
cytotoxicity at 10 µM: 0.993%

Cc1cc(N2CCC(C(=O)O)(n3ccc(C(C)(C)C)n3)CC2)nc(N)n1
cytotoxicity at 10 µM: -5.6%

Cc1csc(CN(C)c2cc(C)nc3c(C)c(C)nn23)n1
cytotoxicity at 10 µM: -2.96%

CCC(C)N(Cc1cccnc1)C(=O)c1ccc(F)c(O)c1 (stereo not drawn)
cytotoxicity at 10 µM: 1.87%

CCn1c(C2CCCN(Cc3cccc4cnccc34)C2)nn(C)c1=O (stereo not drawn)
cytotoxicity at 10 µM: -6.29%

COc1ccc(Cl)cc1C(=O)N1C[C@@H](NC(=O)N(C)C)[C@H](C(C)C)C1
cytotoxicity at 10 µM: -1.41%

COc1ccc(OCC(C)NS(C)(=O)=O)cc1 (stereo not drawn)
cytotoxicity at 10 µM: 16.6%

CCc1cc(N2CCSCC2)n2nc(C)c(C)c2n1
cytotoxicity at 10 µM: -0.854%

O=C(Cc1cccc(Cl)c1)N[C@@H]1CCNC[C@H]1O
cytotoxicity at 10 µM: 2.28%

CCOc1ccc2cc(C(=O)N3CCn4c(CC)nnc4C3)[nH]c2c1
cytotoxicity at 10 µM: -4.77%

COC(=O)c1ccc(N2CCN(CCS(C)(=O)=O)C(C)C2)cc1 (stereo not drawn)
cytotoxicity at 10 µM: -5.57%

O=C(CN1CCCCC1Cn1cncn1)NCCOc1ccccc1 (stereo not drawn)
cytotoxicity at 10 µM: -3.54%

CCNc1cc2c(nn1)CCN(C(=O)CCc1c(C)noc1Cl)C2
cytotoxicity at 10 µM: -3.25%

COCCNC(=O)CN1CCN(c2nc(C)cs2)CC1
cytotoxicity at 10 µM: -13.2%

Cc1ccc(NC(=O)C2CSCN2C(=O)c2cccnc2)c(C)c1 (stereo not drawn)
cytotoxicity at 10 µM: -1.9%

O=C1C(NCc2nnc3n2CCCC3)CCN1c1ccccc1Cl (stereo not drawn)
cytotoxicity at 10 µM: -7.42%

O=C(CCCc1ccccn1)N1CCCC1c1noc(C2CC2)n1 (stereo not drawn)
cytotoxicity at 10 µM: -4.47%

CC(NC(N)=O)C(=O)N(C)CCCc1cc(-c2ccccc2)no1 (stereo not drawn)
cytotoxicity at 10 µM: -1.86%

O=C(c1ccc(O)cc1)N1CCN(C(=O)c2ccc3c(c2)COC3)CC1
cytotoxicity at 10 µM: -9.75%

COc1cccc(OCC(=O)NS(=O)(=O)c2ccc(C)s2)c1
cytotoxicity at 10 µM: -5.87%

COC(=O)N1CCCC(C(=O)NCc2cc3cccc(OC)c3o2)C1 (stereo not drawn)
cytotoxicity at 10 µM: -7.72%

COc1ccc2cc(C(=O)N3CCCCC3Cn3cccn3)[nH]c2c1 (stereo not drawn)
cytotoxicity at 10 µM: -9.32%

CNC(=O)[C@@H](c1ccccc1F)N1CCC[C@H]1C(=O)NC1CC1
cytotoxicity at 10 µM: -5.84%

Cc1oncc1C(=O)N[C@@H]1CN(Cc2ccco2)C[C@@H]2CCCO[C@@H]21
cytotoxicity at 10 µM: -109%

Cn1cc(CN2CCC(F)(F)C3(CCN(c4ccccn4)C3)C2)cn1 (stereo not drawn)
cytotoxicity at 10 µM: -0.434%

Cc1ccc(C(=O)N2C[C@@H]3[C@@H](C2)OCC(=O)N3Cc2cccnc2)o1
cytotoxicity at 10 µM: 3.8%

CN(C)CCOCc1nnc2n1CCN(Cc1ccoc1)CC2
cytotoxicity at 10 µM: -10.7%

CCS(=O)(=O)N1CCC2(CC1)CC(Oc1ccccn1)CO2 (stereo not drawn)
cytotoxicity at 10 µM: -1.58%

O=C(CC1CC1)N1CCN(Cc2cccnc2)c2ncccc2C1
cytotoxicity at 10 µM: 5.15%

CC(C)N1CC[C@H]2[C@H](C[C@@H](Cn3cncn3)N2c2nccs2)C1
cytotoxicity at 10 µM: 4.68%

CC(=O)N1CC[C@H]2[C@H](C[C@@H](CN3CCCC3)N2c2nccs2)C1
cytotoxicity at 10 µM: 1.84%

CN1CCn2c(-c3cnn(C)c3)cnc2C12CCN(CC1CC1)CC2
cytotoxicity at 10 µM: 7.55%

O=C(Cc1ccccc1)N1C[C@@H]2OCCN(CC3CCCO3)[C@@H]2C1 (stereo partly drawn)
cytotoxicity at 10 µM: -3.09%

O=S(=O)(C1CC1)N1C[C@H]2CCC[C@@]2(COc2ccccn2)C1
cytotoxicity at 10 µM: -3.47%

C[C@@H]1CN(C2CCOC2)C[C@]12CCN(Cc1cccnc1)C2=O (stereo partly drawn)
cytotoxicity at 10 µM: -106%

O=C(N1CCOCC1)[C@@]12CCO[C@@H]1CCN(C1CCCCC1)C2
cytotoxicity at 10 µM: 2.14%

COCC(=O)NC[C@]12COC[C@H]1CN(Cc1ccc3c(c1)OCO3)C2
cytotoxicity at 10 µM: -112%

c1cncc(C2COC3(CCN(Cc4cccs4)CC3)C2)c1 (stereo not drawn)
cytotoxicity at 10 µM: -0.697%

CCN1CCO[C@@H]2CN(C(=O)COC3CCCC3)C[C@@H]2C1
cytotoxicity at 10 µM: 4.32%

NC(=O)C1Cn2ccnc2C2(CCN(C(=O)NC3CCCC3)CC2)O1 (stereo not drawn)
cytotoxicity at 10 µM: -104%

c1ccc(CO[C@@H]2CN(Cc3cccnc3)[C@@H]3COC[C@@H]32)nc1
cytotoxicity at 10 µM: -98.7%

COC(=O)Cn1c(=O)[nH]c2cn(-c3ccc(Cl)cc3)c(=O)n21
cytotoxicity at 10 µM: 23.7%

O=C(Cc1cccnc1)N1C[C@@H]2CC[C@H]1CN(Cc1ccc(F)cc1)C2
cytotoxicity at 10 µM: 4.54%

CN(C)S(=O)(=O)N1C[C@H]2CC[C@@H](C1)N(Cc1ccc(F)c(F)c1)C2
cytotoxicity at 10 µM: 1.05%
